38 molecules from ChEMBL document CHEMBL3826920, “Solution-phase microwave assisted parallel synthesis, biological evaluation and in silico docking studies of N,N'-disubstituted thioureas derived from 3-chlorobenzoic acid” (Bioorg Med Chem, 2016) can be followed below.

The structures appear in SMILES notation.

One test has as its system NCI-H157. Kind of test: Growth inhibition of human NCI-H157 cells at 100 uM after 48 hrs by SRB assay. Format: functional. To be noted: NCI-H157, 48 h, read-out: GI. The procedure, abridged:
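H-157 cells seeded at 10⁴ cells per well and grown at 37 °C under 5% CO₂ to a monolayer within 24 h. Compound added, with a vincristine standard and a cells-plus-media blank, for 48 h. Cells fixed in 50% ice-cold TCA (4 °C, 1 h), washed 5× with PBS, stained with 0.4% w/v SRB in 1% acetic acid (30 min, RT), rinsed, and dye solubilized in 10 mM Tris base. A490 read minus A630 background; triplicate.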

The target of test [1] is Urease (Canavalia ensiformis) (UniProt P07374). Kind of test: Inhibition of jack bean urease using urea as substrate assessed as reduction in ammonia production at 1 mM after 30 mins by indophenol method.
Urease (Canavalia ensiformis), sequence (P07374 whole entry, looked up): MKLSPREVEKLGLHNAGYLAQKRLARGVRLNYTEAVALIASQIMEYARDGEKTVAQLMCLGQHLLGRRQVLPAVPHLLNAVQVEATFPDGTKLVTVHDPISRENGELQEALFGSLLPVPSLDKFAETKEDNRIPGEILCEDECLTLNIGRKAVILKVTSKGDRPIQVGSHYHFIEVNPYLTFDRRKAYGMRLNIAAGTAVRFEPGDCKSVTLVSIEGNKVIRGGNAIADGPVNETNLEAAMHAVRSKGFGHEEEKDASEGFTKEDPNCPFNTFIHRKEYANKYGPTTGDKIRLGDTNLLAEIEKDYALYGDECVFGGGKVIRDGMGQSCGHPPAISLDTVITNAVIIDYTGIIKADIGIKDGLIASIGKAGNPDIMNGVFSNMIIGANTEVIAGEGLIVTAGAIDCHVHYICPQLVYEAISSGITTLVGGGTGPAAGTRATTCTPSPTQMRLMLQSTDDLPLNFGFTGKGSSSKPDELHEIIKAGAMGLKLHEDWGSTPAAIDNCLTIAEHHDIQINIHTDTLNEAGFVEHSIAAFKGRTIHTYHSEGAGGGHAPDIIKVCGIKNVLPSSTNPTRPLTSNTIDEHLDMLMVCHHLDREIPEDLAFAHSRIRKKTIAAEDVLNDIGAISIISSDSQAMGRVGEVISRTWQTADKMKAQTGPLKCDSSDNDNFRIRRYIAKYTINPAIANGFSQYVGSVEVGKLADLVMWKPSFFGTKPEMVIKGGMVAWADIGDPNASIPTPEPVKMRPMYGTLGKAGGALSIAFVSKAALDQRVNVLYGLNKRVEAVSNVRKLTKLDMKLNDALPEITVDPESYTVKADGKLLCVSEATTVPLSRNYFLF
The target of the next test is Urease (Canavalia ensiformis, UniProt P07374). Kind of test: Inhibition of jack bean urease using urea as substrate assessed as reduction in ammonia production after 30 mins by indophenol method. The procedure, abridged: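 Compounds were first screened, and those giving at least 50% inhibition went on to dose-response testing. For each, 7–9 serial dilutions were made in assay buffer, and curves were run under the same conditions as the initial screen.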
Urease, sequence (P07374 whole entry): as the sequence (P07374 whole entry, looked up) above

A word on the inhibition: it is the relative decrease from the control value, in per cent. Turning to `O=C(NC(=S)N(C1CCCCC1)C1CCCCC1)c1cccc(Cl)c1`, the inhibition of growth at 100 µM with NCI-H157 was found to be 47.8%. In addition, the inhibition in test [1] was determined as 29.9%.

For orientation: IC50 means the concentration that gives 50% inhibition. Take `O=C(NC(=S)Nc1ccccc1C(F)(F)F)c1cccc(Cl)c1`: the inhibition of growth at 100 µM with NCI-H157 was 36.9%. Further, the half-inhibitory concentration (IC50) on Urease is 5.58 µM. In the same order, the values of `O=C(NC(=S)Nc1ccc(C(F)(F)F)cc1)c1cccc(Cl)c1` are 44.6% and 7.04 µM.

Turning to `O=C(NC(=S)Nc1ccc(Br)cc1Br)c1cccc(Cl)c1`, the inhibition of growth at 100 µM with NCI-H157 is 38.2%. Further, at Urease, the IC50 was found to be 6.32 µM. In the same order, the values of `O=C(NC(=S)Nc1ccc(Cl)cc1Cl)c1cccc(Cl)c1` are 38.9% and 1.34 µM.

As for `COc1ccccc1NC(=S)NC(=O)c1cccc(Cl)c1`, in the test on NCI-H157, the inhibition of growth at 100 µM turned out to be 42.8%. Besides, the IC50 at Urease was 3.79 µM. In the case of `CC[C@]1(O)C[C@H]2CN(CCc3c([nH]c4ccccc34)[C@@](C(=O)OC)(c3cc4c(cc3OC)N(C=O)[C@H]3[C@@](O)(C(=O)OC)[C@H](OC(C)=O)[C@]5(CC)C=CCN6CC[C@]43[C@@H]65)C2)C1` [VINCRISTINE], in the test on NCI-H157, the inhibition of growth at 100 µM was 74.6%. As to `O=C(NC(=S)NCc1ccccc1)c1cccc(Cl)c1`, the inhibition of growth at 100 µM in the test on NCI-H157 amounted to 40.5%. Besides, the IC50 at Urease stood at 16.4 µM. `CCCCc1ccc(NC(=S)NC(=O)c2cccc(Cl)c2)cc1`: the inhibition of growth at 100 µM in the test with NCI-H157 came to 47.7%. Also, the inhibition in test [1] was determined as 36.9%. In the same order, the values of `O=C(NC(=S)Nc1ccccc1Cl)c1cccc(Cl)c1` are 45.4% and 25.7%. As for `CN(C(=S)NC(=O)c1cccc(Cl)c1)c1ccccc1`, the inhibition of growth at 100 µM with NCI-H157 came out at 45.1%. Besides, the 50% inhibitory concentration (IC50) on Urease amounted to 17.5 µM. Take `O=C(NC(=S)Nc1ccc([N+](=O)[O-])cc1[N+](=O)[O-])c1cccc(Cl)c1`: the inhibition of growth at 100 µM in the test on NCI-H157 worked out at 36.1%. The inhibition in test [1] amounted to 23.1%. As for `O=C(NC(=S)Nc1ccccc1)c1cccc(Cl)c1`, in the test with NCI-H157, the inhibition of growth at 100 µM came out at 45.2%. In addition, the IC50 at Urease was found to be 3.24 µM. With `O=C(NC(=S)Nc1cccc(Cl)c1Cl)c1cccc(Cl)c1`, in the test on NCI-H157, the inhibition of growth at 100 µM came to 50.7%. The IC50 at Urease is 1.92 µM. For `O=C(NC(=S)Nc1c(Cl)cccc1Cl)c1cccc(Cl)c1`, in that order: 42.2% and 5.38 µM. As for `O=C(NC(=S)Nc1cccc(C(F)(F)F)c1)c1cccc(Cl)c1`, the inhibition of growth at 100 µM in the test on NCI-H157 worked out at 48.9%. The IC50 at Urease was determined as 2.86 µM. Consider `O=C(NC(=S)Nc1cccc(Br)c1)c1cccc(Cl)c1`, for which the inhibition of growth at 100 µM in the test with NCI-H157 was 32.4%. Besides, at Urease, the 50% inhibitory concentration (IC50) worked out at 20.1 µM. In the same order, the values of `Cc1ccc(NC(=S)NC(=O)c2cccc(Cl)c2)cc1` are 39.4% and 12.4 µM. As to `O=C(NC(=S)Nc1ccc([N+](=O)[O-])cc1)c1cccc(Cl)c1`, the inhibition of growth at 100 µM with NCI-H157 was determined as 32.7%. The inhibition in test [1] turned out to be 28.1%. Turning to `O=C(NC(=S)Nc1ccc(F)cc1)c1cccc(Cl)c1`, the half-maximal inhibitory concentration (IC50) at Urease stood at 2.91 µM. With `O=C(NC(=S)Nc1c(Cl)c(Cl)cc(Cl)c1Cl)c1cccc(Cl)c1`, the inhibition of growth at 100 µM in the test on NCI-H157 was 45.5%. Besides, the inhibition in test [1] stood at 32.7%. As to `O=C(NC(=S)Nc1cc(Cl)cc(Cl)c1)c1cccc(Cl)c1`, the inhibition of growth at 100 µM in the test on NCI-H157 stood at 48.5%. Further, the concentration for half-maximal inhibition (IC50) at Urease came out at 6.53 µM. `COc1cccc(NC(=S)NC(=O)c2cccc(Cl)c2)c1`: in the test on NCI-H157, the inhibition of growth at 100 µM came out at 42.2%. Besides, the inhibition in test [1] worked out at 21.7%. Turning to `O=C(NC(=S)NC1CCCCC1)c1cccc(Cl)c1`, the inhibition of growth at 100 µM in the test on NCI-H157 was 48.5%. Besides, the 50% inhibitory concentration (IC50) on Urease amounted to 14.3 µM. In the same order, the values of `CCc1cccc(CC)c1NC(=S)NC(=O)c1cccc(Cl)c1` are 41.2% and 12.6 µM.

In the case of `O=C(NC(=S)Nc1ccc(Cl)c(Cl)c1)c1cccc(Cl)c1`, the inhibition of growth at 100 µM with NCI-H157 was 39.4%. Also, the inhibition in test [1] stood at 36.7%.

As for `O=C(NC(=S)Nc1ccccc1[N+](=O)[O-])c1cccc(Cl)c1`, the inhibition of growth at 100 µM in the test on NCI-H157 worked out at 36.4%. The IC50 on Urease is 8.59 µM. With `O=C(NC(=S)Nc1cccc(Cl)c1)c1cccc(Cl)c1`, the inhibition of growth at 100 µM with NCI-H157 turned out to be 52.9%. Also, the inhibition in test [1] was found to be 29.1%. In the same order, the values of `O=C(NC(=S)Nc1cccc2ccccc12)c1cccc(Cl)c1` are 42.2% and 37.1%. Regarding `O=C(NC(=S)Nc1ccc(Cl)cc1)c1cccc(Cl)c1`, in the test on NCI-H157, the inhibition of growth at 100 µM is 52.6%. Further, the IC50 on Urease was 11.7 µM.

With `O=C(NC(=S)Nc1ncccn1)c1cccc(Cl)c1`, in the test with NCI-H157, the inhibition of growth at 100 µM amounted to 57.2%. The IC50 at Urease was found to be 2.11 µM.

For `O=C(NC(=S)Nc1c(Cl)cc(Cl)cc1Cl)c1cccc(Cl)c1`, the inhibition of growth at 100 µM in the test with NCI-H157 is 60.9%. The half-maximal inhibitory concentration (IC50) at Urease was 3.64 µM. In the same order, the values of `O=C(NC(=S)Nc1cc(Cl)c(Cl)cc1Cl)c1cccc(Cl)c1` are 43.3% and 7.41 µM.

With `O=C(NC(=S)Nc1cc(Cl)ccc1Cl)c1cccc(Cl)c1`, the inhibition of growth at 100 µM with NCI-H157 was determined as 46.6%. Moreover, the IC50 on Urease worked out at 9.72 µM. `O=C(NC(=S)Nc1nc2ccccc2s1)c1cccc(Cl)c1`: the inhibition of growth at 100 µM in the test on NCI-H157 was determined as 48.8%. In test [1], the inhibition worked out at 27.9%. For `Cc1cc(C)c(NC(=S)NC(=O)c2cccc(Cl)c2)c(C)c1`, in the test on NCI-H157, the inhibition of growth at 100 µM is 43.7%. For the same molecule, the IC50 on Urease was found to be 1.23 µM. On to `O=C(NC(=S)NCc1ccccc1Cl)c1cccc(Cl)c1`, for which, in the test with NCI-H157, the inhibition of growth at 100 µM worked out at 27.6%. Also, in test [1], the inhibition is 27.4%. Take `Cc1cccc(NC(=S)NC(=O)c2cccc(Cl)c2)c1C`: in the test on NCI-H157, the inhibition of growth at 100 µM came out at 41.7%. Also, the IC50 at Urease was determined as 4.45 µM.
